Test: Toxicity liver stage against HepG2, at 10uM
Assay type: cell-based
Set-up: test concentration 10 uM, cell line HepG2-A16-CD81EGFP
Conditions: human, HepG2-A16-CD81EGFP cells; read-out: INHIBITION
In short: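 Uninfected HepG2-A16-CD81EGFP cells, 3 × 10^3 per well, 1536-well, plated on prespotted compound at 10 μM final, parasite-free screening media added to match infected plates; puromycin 10 μM positive, DMSO 0.5% negative; run in parallel with 48 h PbLuc assay at 37 °C, 5% CO2; viability by CellTiter-Glo luminescence, normalized to controls.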

| SMILES | cytotoxicity at 10 µM |
| --- | --- |
| CNC(=O)c1ccc(C(=O)N2CCCC(n3cc(C)cn3)C2)cn1 (stereo not given) | -0.884% |
| Cc1cccc(NC(=O)[C@@H]2CCCN2CC(=O)N2CCCCCC2)n1 | 20.3% |
| CCn1ncc2c1CCCC2NCc1csc(COC)n1 (stereo not given) | 1.17% |
| O=C(NCC(c1ccc(F)cc1)N1CCOCC1)Nc1cn[nH]c1 (stereo not given) | -15% |
| O=C(NC1CC1)[C@H]1COC[C@H]2CN(c3ncc(F)cn3)C[C@H]21 | -0.664% |
| Cc1ccc(F)cc1NC(=O)CNc1cccc2c1CCCC2 | 4.33% |
| CC(C)Cc1noc(CN(C)c2cc(N(C)C)ncn2)n1 | -0.75% |
| c1ccc(OCC2CC3(CCN(Cc4ccncc4)CC3)CO2)nc1 (stereo not given) | -12.5% |
| Cc1nc(CN2CCO[C@@H]3CN(Cc4cccs4)C[C@@H]3C2)cs1 | 6.11% |
| CC(C)NC(=O)C1CN(C(=O)NCc2ccccc2)CC12CCOCC2 (stereo not given) | -84.6% |
| Cc1ccccc1C(=O)N1C[C@@H]2C[C@@H](C)O[C@@H]2C1 | 0.995% |
| O=C(O)c1c(Cl)ncn1-c1ccccc1 | -2.34% |
| O=C1[C@@H]2CC[C@@H](CN(C3CSCCSC3)C2)N1Cc1cscn1 | -15.1% |
| CC(=O)N1CCc2c(nc(-c3ccncc3)nc2N(C)CC(O)CO)C1 (stereo not given) | -13.1% |
| CS(=O)(=O)NCC(=O)NCc1cccnc1-n1cnc2ccccc21 | 0.324% |
| CC(C)C(=O)N(C)CC(=O)Nc1ccc(Br)cn1 | -6.22% |
| CS(=O)(=O)c1ccc(NC(=O)NCCC2=CCCCC2)cc1 | -0.529% |
| COCC(=O)N[C@H]1C[C@H]2C(=O)NC[C@@H](CCC(=O)NC3CC3)N2C1 | 10.7% |
| COc1ccccc1CC1CCCN(CCC(N)=O)C1 (stereo not given) | -5.06% |
| COC[C@@H]1CC[C@H]2[C@H](CCN2S(=O)(=O)Cc2ccccc2)O1 | 7.43% |
| CC(C(=O)NCc1ccc(-n2cncn2)nc1)S(C)(=O)=O (stereo not given) | 7.41% |
| CCNc1ncc(C(=O)N(C)Cc2nc3cc(Cl)ccc3[nH]2)cn1 | -44.3% |
| CC(C)c1cc(C(=O)NCCN2CCCCC2CO)on1 (stereo not given) | 2.07% |
| CC(C)CCC(=O)Nc1ccc2oc(=O)n(CCN(C)C)c2c1 | -9.15% |
| Cn1nccc1CCC(=O)N1CCCC(Cc2cccnc2)C1 (stereo not given) | -3.14% |
| Cc1cc(C(=O)N2CC[C@H](N3CCOCC3)[C@H](CCCO)C2)c(C)n1C | -138% |
| CCc1nc(C(=O)N(CC)CC(=O)N(C)C)nn1-c1ccccc1Cl | 5.25% |
| CC(C)c1nnc(CCC(=O)N2CCOC(c3cnccn3)C2)o1 (stereo not given) | -2.01% |

| SMILES | cytotoxicity at 10 µM |
| --- | --- |
| COc1ccc(-n2cc3nc(N4CCCC4)[nH]cc-3c2=O)cc1Cl | 11.6% |
| Cc1nc(CN2C[C@@H]3CN(C(=O)c4cccn4C)C[C@@H]3C2=O)cs1 | 1.88% |
| CCOC(=O)[C@@H]1[C@@H](c2ccccc2)CN2CCN(C(C)=O)C[C@H]12 | 9.28% |
| Cn1cccc1CN1CCC2(CC1)CCN(C(=O)c1cnccn1)CC2 | -147% |
| CCCS(=O)(=O)N1CCC2(CCC(=O)N(CCc3ccccc3)C2)CC1 | 6.84% |
| Cc1cc(C)n(CC2CCCCN2C(=O)c2ccc3c(c2)COC3)n1 (stereo not given) | -24.4% |
| Cc1nc(C2CCCN2Cc2cc(Cl)c3c(c2)OCCO3)no1 (stereo not given) | 7.1% |
| c1ccc(Cc2nc(CNCCn3cccn3)cs2)cc1 | -2.79% |
| c1ccc2c(c1)CC(Cc1cc(N3CCCC3)cnn1)CCO2 (stereo not given) | -5.5% |
| O=S(=O)(NCc1ccnc(-n2ccnc2)c1)c1cncc(F)c1 | 1.28% |
| CCS(=O)(=O)N1CCC(c2nnc(CN3CCOCC3)n2C)CC1 | 17% |
| c1ccc(N2CCc3ncnc(C4CC4)c3CC2)nc1 | -157% |
| C=Cc1cccc(CN(Cc2cnn(C)c2)C2CC2)c1 | 3% |
| O=C(Cn1c(C(F)F)cc2cccnc21)NC1CCCC1 | -22.2% |
| CN(C)Cc1cncc2c1CCN(Cc1cnn(C)c1)C2 | 4.13% |
| Cc1cccc2cc(CN3CCC(O)(CN4CCCC4)CC3)c(=O)[nH]c12 | -14.9% |
| Nc1no[n+]([O-])c1C(=O)NCc1cccnc1 | 5.93% |
| Cc1ccc(NC(=O)N(C)C)c(C(=O)OCC(=O)NC(C)C(C)C)c1 (stereo not given) | -14.9% |
| CS(=O)(=O)c1nccn1Cc1ccc(Cl)cc1 | -10.4% |
| Cc1nc[nH]c1CN1CCc2nc3scc(C)c3c(=O)n2CC1 | -35.7% |
| Cc1cc(NC2CCc3ncnn3C2)n2ncnc2n1 (stereo not given) | -18.4% |
| COC[C@H]1CCC[C@]12CN(CCc1ccccc1)CCO2 | 4.34% |
| CN(Cc1ccco1)[C@@H]1CN(C(=O)c2cnccn2)C[C@@H]2CCCO[C@@H]21 | 3.25% |
| O=C(NCc1cnn2cccnc12)C1CC(=O)N(Cc2cccnc2)C1 (stereo not given) | 8.21% |
| CCC(=O)NC1CCCN(Cn2nc(C(C)(C)C)ccc2=O)C1 (stereo not given) | -1.69% |
| Cc1cc(C)c(S(=O)(=O)NCCC(=O)NCc2ccoc2)c(C)c1 | 4.05% |
| CS(=O)(=O)N1CCC(C(=O)NCCCn2cc(Cl)cn2)CC1 | -8.97% |
